Measured values from ChEMBL document CHEMBL5247575 (J Med Chem, 2018).

System: Acinetobacter baumannii
Test: Synergistic antibacterial activity against Acinetobacter baumannii PR448 producing OXA-23 assessed as meropenem MIC at 4 ug/ml by broth microdilution method
Type: functional
Conditions: dose 4 µg/ml
Molecule O=C(NNC(=O)[C@@H]1CC[C@@H]2CN1C(=O)N2OS(=O)(=O)O)[C@@H]1CCNC1 has an MIC greater than 16 µg/mL.

System: Pseudomonas aeruginosa
Test: Synergistic antibacterial activity against Pseudomonas aeruginosa 839 assessed as cefepime MIC at 8 ug/ml by broth microdilution method
Type: functional
Conditions: dose 8 µg/ml
Molecule O=C(NNC(=O)[C@@H]1CC[C@@H]2CN1C(=O)N2OS(=O)(=O)O)[C@@H]1CCNC1 has an MIC of no more than 0.12 µg/mL.

System: Acinetobacter baumannii
Test: Synergistic antibacterial activity against ADC deleted Acinetobacter baumannii transfected with pWH1266 producing OXA-24/40 assessed as cefepime MIC at 8 ug/ml by broth microdilution method
Type: functional
Conditions: dose 8 µg/ml
Molecule O=C(NNC(=O)[C@@H]1CC[C@@H]2CN1C(=O)N2OS(=O)(=O)O)[C@@H]1CCNC1 has an MIC of 16 µg/mL.

System: Klebsiella pneumoniae
Test: Synergistic antibacterial activity against Klebsiella pneumoniae 1108/1989 producing KPC-3 assessed as meropenem MIC at 4 ug/ml by broth microdilution method
Type: functional
Conditions: dose 4 µg/ml
How it was run: (§1)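 Broth microdilution per CLSI guidelines, using custom frozen panels. […] Each partner drug was also tested alone. MICs were run in triplicate and the modal value is reported.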
In the case of O=C(NNC(=O)[C@@H]1CC[C@@H]2CN1C(=O)N2OS(=O)(=O)O)[C@@H]1CCNC1, the MIC is reported as no more than 0.12 µg/mL.

System: Acinetobacter baumannii
Test: Synergistic antibacterial activity against Acinetobacter baumannii PR359 producing OXA-23 assessed as cefepime MIC at 4 ug/ml by broth microdilution method
Type: functional
Conditions: dose 4 µg/ml
Work on O=C(NNC(=O)[C@@H]1CC[C@@H]2CN1C(=O)N2OS(=O)(=O)O)[C@@H]1CCNC1 yielded an MIC of 8 µg/mL.

System: Klebsiella pneumoniae
Test: Synergistic antibacterial activity against Klebsiella pneumoniae 11978 producing OXA-48 assessed as meropenem MIC at 8 ug/ml by broth microdilution method
Type: functional
Conditions: dose 8 µg/ml
How it was run: as §1
O=C(NNC(=O)[C@@H]1CC[C@@H]2CN1C(=O)N2OS(=O)(=O)O)[C@@H]1CCNC1 showed an MIC of no more than 0.12 µg/mL.

System: Escherichia coli
Test: Synergistic antibacterial activity against Escherichia coli DH10B transfected with pBC SK (-) KPC-2 assessed as meropenem MIC at 8 ug/ml by broth microdilution method
Type: functional
Conditions: dose 8 µg/ml
With O=C(NNC(=O)[C@@H]1CC[C@@H]2CN1C(=O)N2OS(=O)(=O)O)[C@@H]1CCNC1 the MIC was no more than 0.12 µg/mL.

Target: not listed separately
Test: Binding affinity to bacteria ADC-7 assessed as dissociation constant
Conditions: not given
Molecule O=C(NNC(=O)[C@@H]1CC[C@@H]2CN1C(=O)N2OS(=O)(=O)O)[C@@H]1CCNC1 has a Kd of 29 nM.

System: Klebsiella pneumoniae
Test: Synergistic antibacterial activity against Klebsiella pneumoniae jefferson 1773 producing OXA-181 assessed as cefepime MIC at 8 ug/ml by broth microdilution method
Type: functional
Conditions: dose 8 µg/ml
Work on O=C(NNC(=O)[C@@H]1CC[C@@H]2CN1C(=O)N2OS(=O)(=O)O)[C@@H]1CCNC1 yielded an MIC of no more than 0.12 µg/mL.

System: Acinetobacter baumannii
Test: Synergistic antibacterial activity against Acinetobacter baumannii PR381 producing OXA-24/40 assessed as meropenem MIC at 8 ug/ml by broth microdilution method
Type: functional
Conditions: dose 8 µg/ml
Work on O=C(NNC(=O)[C@@H]1CC[C@@H]2CN1C(=O)N2OS(=O)(=O)O)[C@@H]1CCNC1 yielded an MIC greater than 16 µg/mL.

System: Acinetobacter baumannii
Test: Synergistic antibacterial activity against Acinetobacter baumannii PR440 producing OXA-23/24/40 assessed as cefepime MIC at 8 ug/ml by broth microdilution method
Type: functional
Conditions: dose 8 µg/ml
Work on O=C(NNC(=O)[C@@H]1CC[C@@H]2CN1C(=O)N2OS(=O)(=O)O)[C@@H]1CCNC1 yielded an MIC greater than 16 µg/mL.

System: Klebsiella pneumoniae
Test: Synergistic antibacterial activity against Klebsiella pneumoniae CAV 1543 producing OXA-48 assessed as meropenem MIC at 4 ug/ml by broth microdilution method
Type: functional
Conditions: dose 4 µg/ml
With O=C(NNC(=O)[C@@H]1CC[C@@H]2CN1C(=O)N2OS(=O)(=O)O)[C@@H]1CCNC1 the MIC was no more than 0.12 µg/mL.

System: Escherichia coli
Test: Synergistic antibacterial activity against Escherichia coli DH10B transfected with pBC SK (-) KPC-3 assessed as cefepime MIC at 8 ug/ml by broth microdilution method
Type: functional
Conditions: dose 8 µg/ml
Molecule O=C(NNC(=O)[C@@H]1CC[C@@H]2CN1C(=O)N2OS(=O)(=O)O)[C@@H]1CCNC1 has an MIC of no more than 0.12 µg/mL.

System: Klebsiella pneumoniae
Test: Synergistic antibacterial activity against Klebsiella pneumoniae CAV 1636 producing OXA-181 assessed as cefepime MIC at 4 ug/ml by broth microdilution method
Type: functional
Conditions: dose 4 µg/ml
Molecule O=C(NNC(=O)[C@@H]1CC[C@@H]2CN1C(=O)N2OS(=O)(=O)O)[C@@H]1CCNC1 has an MIC of no more than 0.12 µg/mL.

System: Klebsiella pneumoniae
Test: Synergistic antibacterial activity against Klebsiella pneumoniae 901/1860 producing KPC-3 assessed as meropenem MIC at 4 ug/ml by broth microdilution method
Type: functional
Conditions: dose 4 µg/ml
O=C(NNC(=O)[C@@H]1CC[C@@H]2CN1C(=O)N2OS(=O)(=O)O)[C@@H]1CCNC1 gave an MIC of no more than 0.12 µg/mL.

System: Acinetobacter baumannii
Test: Synergistic antibacterial activity against Acinetobacter baumannii PR323 producing OXA-24/40 assessed as meropenem MIC at 8 ug/ml by broth microdilution method
Type: functional
Conditions: dose 8 µg/ml
Work on O=C(NNC(=O)[C@@H]1CC[C@@H]2CN1C(=O)N2OS(=O)(=O)O)[C@@H]1CCNC1 yielded an MIC greater than 16 µg/mL.

System: Escherichia coli
Test: Synergistic antibacterial activity against Escherichia coli DH10B transfected with pBC SK (-) OXA-48 assessed as cefepime MIC at 8 ug/ml by broth microdilution method
Type: functional
Conditions: dose 8 µg/ml
How it was run: as §1
For O=C(NNC(=O)[C@@H]1CC[C@@H]2CN1C(=O)N2OS(=O)(=O)O)[C@@H]1CCNC1, the MIC was no more than 0.12 µg/mL.

System: Klebsiella pneumoniae
Test: Synergistic antibacterial activity against Klebsiella pneumoniae jefferson 1775 producing OXA-48 assessed as meropenem MIC at 8 ug/ml by broth microdilution method
Type: functional
Conditions: dose 8 µg/ml
O=C(NNC(=O)[C@@H]1CC[C@@H]2CN1C(=O)N2OS(=O)(=O)O)[C@@H]1CCNC1 showed an MIC of no more than 0.12 µg/mL.

System: Acinetobacter baumannii
Test: Synergistic antibacterial activity against Acinetobacter baumannii PR474 producing OXA-23/24/40 assessed as cefepime MIC at 8 ug/ml by broth microdilution method
Type: functional
Conditions: dose 8 µg/ml
In the case of O=C(NNC(=O)[C@@H]1CC[C@@H]2CN1C(=O)N2OS(=O)(=O)O)[C@@H]1CCNC1, the MIC is reported as 8 µg/mL.

System: Klebsiella pneumoniae
Test: Synergistic antibacterial activity against Klebsiella pneumoniae 1084/1957 producing KPC-3 assessed as cefepime MIC at 8 ug/ml by broth microdilution method
Type: functional
Conditions: dose 8 µg/ml
How it was run: as §1
In the case of O=C(NNC(=O)[C@@H]1CC[C@@H]2CN1C(=O)N2OS(=O)(=O)O)[C@@H]1CCNC1, the MIC is reported as no more than 0.12 µg/mL.
